Shown are actives, neighbours in structure and some others; about 3.9% of the full set was active somewhere.
TAAR1 ag: agonists of human TAAR1; Q96RJ0; CHO RD-HGA16 TAAR1, Fluo-8 calcium fluorescence; vehicle wells 0%, saturating PEA agonist 100%; activation, % at 3 µM; 360,000 compounds, 0.99% hits; AID 624467;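 active means activation above the mean activation of all test compounds in the run plus 3 SD, cut at about 38% in these data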
Target sequence (Q96RJ0 whole entry, looked up): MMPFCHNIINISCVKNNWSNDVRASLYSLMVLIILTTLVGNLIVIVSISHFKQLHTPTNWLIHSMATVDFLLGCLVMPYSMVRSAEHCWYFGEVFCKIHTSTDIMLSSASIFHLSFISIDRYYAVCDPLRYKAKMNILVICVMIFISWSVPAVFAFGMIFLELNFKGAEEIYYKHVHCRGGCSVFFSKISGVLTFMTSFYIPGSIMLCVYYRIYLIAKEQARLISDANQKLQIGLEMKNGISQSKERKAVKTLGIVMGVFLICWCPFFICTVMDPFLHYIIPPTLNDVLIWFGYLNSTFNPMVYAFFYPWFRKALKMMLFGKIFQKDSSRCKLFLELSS
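Test system: RD-HGA16 (CHO) cells co-expressing Gα16 and hTAAR1 | Doses: Single dose, 3 µM | Schedule: 17-24 h seeding, 75 min 37 °C dye, 30 min RT | Evaluation: % activation from peak over basal fluorescence ratio, DMSO-to-PEA scaled | Technique: Kinetic Fluo-8 calcium fluorescence | Benchmarks: Low control DMSO, high control PEA (EC100)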
OX1R antag-1: blocks the human orexin 1 receptor; 330,000 compounds, 1.8% hits; OX1R-expressing cells, FRET antagonist read-out; AID 485270; O43613; inhibition, % at 6.6 µM; in the data active means inhibition mostly above about 38%, no sharp cut-off; inactive means mostly below about 40%
Target sequence (O43613 whole entry, looked up): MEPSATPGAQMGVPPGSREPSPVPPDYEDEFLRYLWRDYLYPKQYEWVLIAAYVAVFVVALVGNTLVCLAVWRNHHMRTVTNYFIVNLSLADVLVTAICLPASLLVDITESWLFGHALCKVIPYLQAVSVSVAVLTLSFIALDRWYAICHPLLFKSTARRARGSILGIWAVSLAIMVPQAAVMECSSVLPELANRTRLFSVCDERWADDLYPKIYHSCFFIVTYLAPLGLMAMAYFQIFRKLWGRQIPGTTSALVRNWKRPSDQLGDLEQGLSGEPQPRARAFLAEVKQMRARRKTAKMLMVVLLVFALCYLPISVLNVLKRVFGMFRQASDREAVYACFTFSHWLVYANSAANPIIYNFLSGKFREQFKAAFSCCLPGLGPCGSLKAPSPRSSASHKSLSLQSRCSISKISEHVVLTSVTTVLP
TAAR1 antagonist: antagonists of human TAAR1 | Q96RJ0 | inhibition, % at 3 µM | CHO RD-HGA16 TAAR1, Fluo-8 calcium fluorescence, antagonist | AID 624466 | 360,000 compounds, 1.5% hits;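 active means inhibition above a per-plate cutoff, the mean inhibition of test compounds on that plate plus 3 SD, cut at about 49% in these data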
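Assay system: RD-HGA16 CHO cells with stable hTAAR1 and Gα16 / Reagent: EC80 β-phenethylamine stimulus / Doses: 3 µM, single point / Timing: dye loading 75 min at 37 °C, then 30 min room temperature / Measured by: Fluo-8 intracellular calcium dye fluorescence, real-time kinetic reads / Controls: vehicle wells and EC80 agonist wells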
OX1R antag-2: human HCRTR1 antagonism; O43613; CHO/OX1R cells, Fluo-8 calcium fluorescence, orexin A; inhibition, % at 5 µM; 330,000 compounds, 0.43% hits;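 active means inhibition above its plate's threshold, mean inhibition of all tested compounds on the plate plus 3 SD, cut at about 37% in these data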
CHO parental Ca: counter-screen for OX1R antagonists: effect in parental CHO cells; parental CHO-K1, ATP-induced calcium, Fluo-8 fluorescence; inhibition, % at 5.6 µM; 330,000 compounds, 0.63% hits; AID 463079;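 active means inhibition above that plate's mean sample inhibition plus 3 SD, cut at about 26% in these data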
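Material – parental CHO cells · Reagent – ATP stimulus · Compound – single nominal dose of 5.6 µM per compound · Detection – Fluo-8 fluorescence · Read-out basis – percent inhibition of calcium signal · Controls – ATP-challenged DMSO wells low, unchallenged DMSO wells high · Repeats – no replicates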
TAAR1 ag confirm: human TAAR1 agonism, confirmed. shares compounds with TAAR1 ag. CHO RD-HGA16 TAAR1, Fluo-8 calcium fluorescence; scaled: DMSO 0%, maximal phenethylamine 100%. activation, % at 3 µM. 2,400 compounds, 82% hits. AID 651783;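 active means activation above a cutoff set at the run's mean compound activation plus 3 SD, cut at about 39% in these data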
Ga16 ag counter: nonselective agonist in parental cells, TAAR1 agonist counter-screen; shares compounds with TAAR1 ag; CHO-Ga16 parental, Fluo-8 calcium fluorescence; normalized to maximal ATP response, DMSO zero; activation, % at 3 µM; 2,400 compounds, 50% hits;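 active means activation above the run cutoff, the mean activation over all tested wells plus 3 SD, cut at about 12% in these data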
TAAR1 desens: human TAAR1 agonist that also desensitizes the receptor; CHO RD-HGA16 hTAAR1, Fluo-8 calcium, beta-PEA response inhibition; 2,400 compounds, 46% hits; AID 651951; shares compounds with TAAR1 ag; inhibition, % at 3 µM;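 active means inhibition above the run cutoff, the mean inhibition of all test compounds plus 3 SD, cut at about 49% in these data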;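 further: beta-PEA stimulus applied at its EC80; loss of beta-PEA calcium signal after compound pretreatment read as receptor desensitization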
Ga16 nonsel ant: nonselective Ga16 antagonism, counter-screen; shares compounds with TAAR1 ag; CHO-Ga16 ATP-induced calcium, Fluo-8 fluorescence; inhibition, % at 3 µM; 2,400 compounds, 39% hits;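 active means inhibition above the plate's mean compound inhibition plus 3 SD, computed per plate, cut at about 22% in these data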
Of the large screens only hits and unclear results are named; the others gave an inactive call (follow-up assays come after a bar, where shown).

CC(=O)Nc1cccc(-c2nc3ccc(NC(C)=O)cc3s2)c1	none
CC(C)(c1ccccc1)c1ccc(OCCCN2CCNCC2)cc1	TAAR1 ag 50 | TAAR1 ag confirm inactive | Ga16 ag counter inactive | TAAR1 desens inactive | Ga16 nonsel ant inactive
COc1ccc(-c2cc(C(=O)Nc3nc4c(C)cccc4s3)c3ccccc3n2)cc1OC	none
CCC(c1nnnn1Cc1ccco1)N(CCc1ccccc1)Cc1cc2cc(C)ccc2[nH]c1=O (stereo unspecified)	none (no result: TAAR1 ag, TAAR1 antagonist) | Ga16 ag counter inactive | Ga16 nonsel ant inactive
CN(c1ccc(Cl)cc1)c1cc2c(c3c1ccn3C)C1CCC2O1 (stereo unspecified)	none (no result: OX1R antag-1, OX1R antag-2, CHO parental Ca)
CN(C)C(=O)CSc1nnc(-c2ccco2)n1-c1ccccc1	none (no result: OX1R antag-1, OX1R antag-2, CHO parental Ca)
CN(CCNC(=O)c1ccc(CS(=O)(=O)c2ccc(Br)cc2)o1)CCc1ccccc1	TAAR1 ag 53 | TAAR1 ag confirm 51 | Ga16 ag counter inactive | TAAR1 desens inactive | Ga16 nonsel ant inactive
Cc1ccc2c(CN3CCN(c4ccccc4)CC3)cc(=O)oc2c1	none (no result: OX1R antag-1, OX1R antag-2, CHO parental Ca)
COc1ccc2cc(C(c3nnnn3C3CCCC3)N3CCc4ccccc4C3)c(=O)[nH]c2c1 (stereo unspecified)	TAAR1 ag 46 | TAAR1 ag confirm 39 | Ga16 ag counter inactive | TAAR1 desens inactive | Ga16 nonsel ant inactive
CC(=O)Nc1ccc(N2C(=O)c3cccc4c(O)ccc(c34)C2=O)cc1	TAAR1 ag 174, OX1R antag-2 61, CHO parental Ca 58 | TAAR1 ag confirm 63 | Ga16 ag counter 65 | TAAR1 desens inactive | Ga16 nonsel ant 39
CC(=O)c1c(NCCc2ccccc2)nc(=S)n(-c2ccccc2)c1C	TAAR1 ag 50 | TAAR1 ag confirm 71 | Ga16 ag counter 18 | TAAR1 desens inactive | Ga16 nonsel ant inactive
O=C1c2cccc3c(O)ccc(c23)C(=O)N1Cc1ccco1	TAAR1 ag 132 (no result: OX1R antag-1, OX1R antag-2, CHO parental Ca) | TAAR1 ag confirm 158 | Ga16 ag counter 188 | TAAR1 desens 74 | Ga16 nonsel ant 80
COc1ccc(CN2C(=O)CCC2(C)c2nc3ccccc3[nH]2)cc1 (stereo unspecified)	none (no result: OX1R antag-1, OX1R antag-2, CHO parental Ca)
COc1ccc2oc(=N)c(C(=O)Nc3cccc(C)c3C)cc2c1	none
CC1Cc2ccccc2N1C(=O)CN1CCc2ccccc2C1 (stereo unspecified)	TAAR1 ag 72 | TAAR1 ag confirm 77 | Ga16 ag counter inactive | TAAR1 desens inactive | Ga16 nonsel ant inactive
FC(F)(F)c1ccccc1CN1CCCc2nc(-c3ccc(Br)cc3)ccc21	none (no result: OX1R antag-1, OX1R antag-2, CHO parental Ca)
O=S1(=O)N=C(N2CCc3ccccc3C2)c2ccccc21	TAAR1 ag 63 | TAAR1 ag confirm 61 | Ga16 ag counter inactive | TAAR1 desens inactive | Ga16 nonsel ant inactive
COc1cc(-c2cc(C(=O)Nc3ccc(S(N)(=O)=O)cc3)c3ccccc3n2)cc(OC)c1OC	none
COc1ccc(OCCCN2CCC(C(O)(c3ccccc3)c3ccccc3)CC2)cc1	TAAR1 ag 38 (no result: OX1R antag-1, OX1R antag-2, CHO parental Ca) | TAAR1 ag confirm 43 | Ga16 ag counter 20 | TAAR1 desens inactive | Ga16 nonsel ant 22
OC[C@H]1O[C@@H](c2nc(-c3ccc(CN4CCOCC4)cc3)no2)[C@H](O)[C@@H](O)[C@H]1O	none (no result: OX1R antag-1, OX1R antag-2, CHO parental Ca)
NC(=O)CSc1nnc(Cc2ccc3c(c2)OCO3)o1	none
FC(F)(F)c1cc(CCN2CCNC[C@@H]2Cc2ccccc2)cc(C(F)(F)F)c1	TAAR1 ag 57 | TAAR1 ag confirm 58 | Ga16 ag counter 17 | TAAR1 desens inactive | Ga16 nonsel ant inactive
Cc1nn(C)c(C)c1CN(C)S(=O)(=O)c1ccc(F)cc1	none
Oc1ccc(Br)cc1/C=N/NC(=S)NCCc1ccccc1	TAAR1 ag 58, CHO parental Ca 34 | TAAR1 ag confirm 74 | Ga16 ag counter 41 | TAAR1 desens inactive | Ga16 nonsel ant 47
CN=c1scc(-c2c[nH]c3ccccc23)n1C	none (no result: OX1R antag-1, OX1R antag-2, CHO parental Ca)
Cn1c(=O)c2c(nc(N3CCc4ccccc4C3)n2Cc2ccc(Br)cc2)n(C)c1=O	TAAR1 ag 55 | TAAR1 ag confirm 61 | Ga16 ag counter inactive | TAAR1 desens inactive | Ga16 nonsel ant inactive
CN1\C(=C/C=C/C=C/C=[N+](C)C)C(C)(C)c2ccccc21	TAAR1 ag 715, TAAR1 antagonist 109 (no result: OX1R antag-1, OX1R antag-2, CHO parental Ca) | TAAR1 ag confirm 81 | Ga16 ag counter 110 | TAAR1 desens 69 | Ga16 nonsel ant 75
CCOC(=O)c1c(CSC(=N)N)n(-c2ccc(C)cc2)c2cc(Br)c(OC(C)=O)cc12	TAAR1 ag 63 | TAAR1 ag confirm 92 | Ga16 ag counter 59 | TAAR1 desens 66 | Ga16 nonsel ant 52
CCCCCCCCN1C(=O)[C@@H](CC(=O)N2CCCCC2)C[C@@]2(C(=O)OC)C1=C[C@H](C1CCCC1)O[C@@H]2C	none (no result: OX1R antag-1, OX1R antag-2, CHO parental Ca)
O=C(NCc1ccc(Cl)cc1)c1ccc(Cn2cc(C(F)(F)F)ccc2=O)cc1	TAAR1 ag 66 | TAAR1 ag confirm inactive | Ga16 ag counter 24 | TAAR1 desens inactive | Ga16 nonsel ant 26
CCCC[C@@H]1CNCCN1CCc1cccc(F)c1	TAAR1 ag 62 | TAAR1 ag confirm 75 | Ga16 ag counter inactive | TAAR1 desens inactive | Ga16 nonsel ant inactive
CCN=C1NN=C(c2cc(C)n(CCc3ccccc3)c2C)CS1	TAAR1 ag 82, TAAR1 antagonist 63 (no result: OX1R antag-1, OX1R antag-2, CHO parental Ca) | TAAR1 ag confirm 101 | Ga16 ag counter inactive | TAAR1 desens 93 | Ga16 nonsel ant inactive
Cc1cccc(CS(=O)(=O)Cc2ccc(C(=O)NCCc3ccccc3)o2)c1	TAAR1 ag 48 | TAAR1 ag confirm inactive | Ga16 ag counter inactive | TAAR1 desens inactive | Ga16 nonsel ant inactive
CCOC(=O)c1c(C)nc2c(C)cccn12	none
COc1cc2c(c(OC)c1OC)C1(CCCCC1)CC2NCC=C(C)C (stereo unspecified)	TAAR1 ag 50 (no result: OX1R antag-1, OX1R antag-2, CHO parental Ca) | TAAR1 ag confirm inactive | Ga16 ag counter inactive | TAAR1 desens inactive | Ga16 nonsel ant inactive
NS(=O)(=O)c1ccc(CCNC(=O)C2CCC(CNS(=O)(=O)c3ccc(Br)s3)CC2)cc1 (stereo unspecified)	TAAR1 ag 53, TAAR1 antagonist 72 | TAAR1 ag confirm 41 | Ga16 ag counter inactive | TAAR1 desens 59 | Ga16 nonsel ant inactive
CCC(C)c1ccc(NC(=S)NC2CCN(Cc3ccccc3)CC2)cc1 (stereo unspecified)	TAAR1 ag 58 | TAAR1 ag confirm 45 | Ga16 ag counter 19 | TAAR1 desens inactive | Ga16 nonsel ant 27
O=C1c2cccc3c(O)ccc(c23)C(=O)N1c1ccc(Cl)cc1	TAAR1 ag 235, TAAR1 antagonist 59, OX1R antag-2 85, CHO parental Ca 69 | TAAR1 ag confirm 129 | Ga16 ag counter 121 | TAAR1 desens 75 | Ga16 nonsel ant 70
CCN(CC(=O)Nc1c(F)cccc1F)C(=O)CCc1nc2ccccc2c(=O)[nH]1	none
CCCCCCCCCCCCC/C=C/[C@@H](O)[C@@H](N)CO	TAAR1 ag 39 | TAAR1 ag confirm 83 | Ga16 ag counter 65 | TAAR1 desens inactive | Ga16 nonsel ant 23

Screening data deposited in PubChem by The Scripps Research Institute Molecular Screening Center.
